# Assays:
# [1] = target: T1, Alpha amylase (Homo sapiens, UniProt P0DUB6); experiment: Inhibition of alpha-amylase (unknown origin) using starch as substrate preincubated for 10 mins followed by substrate addition and measured after 10 mins by dinitrosalicylic acid reagent based assay
# T1 sequence (P0DUB6 whole entry): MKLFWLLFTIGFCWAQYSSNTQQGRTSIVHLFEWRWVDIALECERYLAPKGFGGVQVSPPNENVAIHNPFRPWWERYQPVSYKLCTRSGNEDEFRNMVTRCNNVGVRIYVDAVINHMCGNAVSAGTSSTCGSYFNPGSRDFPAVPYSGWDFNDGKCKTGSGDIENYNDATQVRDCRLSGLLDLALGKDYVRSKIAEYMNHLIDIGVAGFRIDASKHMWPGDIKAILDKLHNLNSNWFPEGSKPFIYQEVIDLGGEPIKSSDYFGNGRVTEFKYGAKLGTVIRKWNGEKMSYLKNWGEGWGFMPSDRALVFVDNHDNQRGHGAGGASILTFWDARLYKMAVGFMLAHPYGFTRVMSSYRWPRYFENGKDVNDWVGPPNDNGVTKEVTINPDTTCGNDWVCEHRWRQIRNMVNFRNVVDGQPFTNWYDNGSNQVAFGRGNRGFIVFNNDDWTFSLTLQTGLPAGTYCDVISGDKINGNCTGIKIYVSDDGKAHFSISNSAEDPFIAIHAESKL
# Method in brief: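 Enzyme at 0.5 mg/mL in […] pH 6.9, preincubated 10 min at 25 °C with test sample (100, 200, 400, 800, 1000 µg/mL). Then 1% starch in 0.02 M sodium phosphate pH 6.9 added, 10 min at 25 °C.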
# [2] = Inhibition of rat intestinal alpha-glucosidase using p-nitrophenyl-alpha-D-glucopyranoside as substrate preincubated for 5 mins followed by substrate addition and measured after 5 mins by spectrophotometric analysis
# Method in brief: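 Enzyme source: rat intestinal acetone powder in saline (100:1 w/v), sonicated and centrifuged; supernatant used. Samples (5 mg/mL in DMSO) in 100 mM phosphate buffer pH 6.8, incubated 5 min with enzyme. Then 5 mM p-nitrophenyl-α-D-glucopyranoside added, and p-nitrophenol read at 405 nm after 5 min. Blanks had buffer in place of substrate, controls had DMSO. Inhibition computed from control and sample absorbance.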
# [3] = species on record: Homo sapiens; experiment: Uncompetitive inhibition of alpha-glucosidase (unknown origin) assessed as Km using varying levels of para-nitrophenyl-R-D-maltoside as substrate incubated for 30 mins by Lineweaver-Burk plot analysis
# Method in brief: (§1)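 Enzyme at 0.2 mg/mL per well in deionized water with PIPES pH 7.0. Inhibitor at 0.0625–0.4 mM (0.0625, 0.125, 0.3, 0.4), substrate p-nitrophenyl-R-D-maltoside at 0.1, 0.2, 0.4, 0.8 and 1.0 mM. Incubated 30 min at 25 °C with readings at 1-min intervals on a plate reader. Km and Vmax derived by enzyme-kinetic graph fitting.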
# [4] = species on record: Homo sapiens; experiment: Uncompetitive inhibition of alpha-glucosidase (unknown origin) assessed as Vmax using varying levels of para-nitrophenyl-R-D-maltoside as substrate incubated for 30 mins by Lineweaver-Burk plot analysis; method in brief: as §1
# [5] = tested on: Clc1ccc(/C=N/n2cnnc2)c(Cl)c1; experiment: (§2) Mixed type inhibition of alpha-amylase (unknown origin) assessed as Vmax using varying levels of para-nitrophenyl-R-D-maltoside as substrate incubated for 30 mins by Lineweaver-Burk plot analysis; settings: Homo sapiens
# Method in brief: (§3)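 Kinetics run with inhibitor at 0.0625, 0.125, 0.3 and 0.4 mM and p-nitrophenyl-R-D-maltoside at 0.1, 0.2, 0.4, 0.8 and 1.0 mM. Enzyme at 0.2 mg/mL per well in deionized water, PIPES buffer pH 7.0, 30 min at 25 °C, absorbance on a plate reader. Vmax and Km obtained by enzyme-kinetic graph fitting.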
# [6] = tested on: Nc1ncccc1/C=N/n1cnnc1; experiment: as §2; settings: Homo sapiens; method in brief: as §3
# [7] = tested on: C(=N/n1cnnc1)\c1cc2ccccc2[nH]1; experiment: as §2; settings: Homo sapiens; method in brief: as §3
# [8] = tested on: Oc1ccc(/C=N/n2cnnc2)cc1Br; experiment: as §2; settings: Homo sapiens; method in brief: as §3
# [9] = tested on: COc1cc(/C=N/n2cnnc2)cc(OC)c1Br; experiment: as §2; settings: Homo sapiens; method in brief: as §3
# [10] = tested on: O=[N+]([O-])c1cc(O)cc(/C=N/n2cnnc2)c1; experiment: as §2; settings: Homo sapiens; method in brief: as §3
# [11] = tested on: Oc1ccc(/C=N/n2cnnc2)cc1; experiment: as §2; settings: Homo sapiens; method in brief: as §3
# [12] = tested on: COc1cc(/C=N/n2cnnc2)ccc1F; experiment: as §2; settings: Homo sapiens; method in brief: as §3
# [13] = tested on: O=[N+]([O-])c1ccc(/C=N/n2cnnc2)cc1; experiment: as §2; settings: Homo sapiens; method in brief: as §3
# [14] = tested on: COc1ccc(/C=N/n2cnnc2)c(F)c1; experiment: as §2; settings: Homo sapiens; method in brief: as §3
# [15] = tested on: Clc1ccc(/C=N/n2cnnc2)c(Cl)c1; experiment: (§4) Mixed type inhibition of alpha-amylase (unknown origin) assessed as Km using varying level of para-nitrophenyl-R-D-maltoside as substrate incubated for 30 mins by Lineweaver-Burk plot analysis; settings: Homo sapiens; method in brief: as §3
# [16] = tested on: Nc1ncccc1/C=N/n1cnnc1; experiment: as §4; settings: Homo sapiens; method in brief: as §3
# [17] = tested on: C(=N/n1cnnc1)\c1cc2ccccc2[nH]1; experiment: as §4; settings: Homo sapiens; method in brief: as §3
# [18] = tested on: Oc1ccc(/C=N/n2cnnc2)cc1Br; experiment: as §4; settings: Homo sapiens; method in brief: as §3
# [19] = tested on: COc1cc(/C=N/n2cnnc2)cc(OC)c1Br; experiment: as §4; settings: Homo sapiens; method in brief: as §3
# [20] = tested on: O=[N+]([O-])c1cc(O)cc(/C=N/n2cnnc2)c1; experiment: as §4; settings: Homo sapiens; method in brief: as §3
# [21] = tested on: Oc1ccc(/C=N/n2cnnc2)cc1; experiment: as §4; settings: Homo sapiens; method in brief: as §3
# [22] = tested on: COc1cc(/C=N/n2cnnc2)ccc1F; experiment: as §4; settings: Homo sapiens; method in brief: as §3
# [23] = tested on: O=[N+]([O-])c1ccc(/C=N/n2cnnc2)cc1; experiment: as §4; settings: Homo sapiens; method in brief: as §3
# [24] = tested on: COc1ccc(/C=N/n2cnnc2)c(F)c1; experiment: as §4; settings: Homo sapiens; method in brief: as §3
Compound,IC50 [1] [µM],IC50 [2] [µM],further results
CC(C)(C)c1ccc(/C=N/n2cnnc2)cc1,6.44,6.37,
O=[N+]([O-])c1ccc(Cl)c(/C=N/n2cnnc2)c1,4.46,4.37,
Oc1ccc(/C=N/n2cnnc2)c(O)c1O,5.92,5.74,
Alpha amylase (Homo sapiens) (from UniProt P0DUB6),,,Vmax [5]: 221 µM/min; Vmax [6]: 213 µM/min; Vmax [7]: 256 µM/min; Vmax [8]: 221 µM/min; Vmax [9]: 242 µM/min; Vmax [10]: 232 µM/min; Vmax [11]: 237 µM/min; Vmax [12]: 241 µM/min; Vmax [13]: 207 µM/min; Vmax [14]: 238 µM/min; Km [15]: 1200 µM; Km [16]: 1000 µM; Km [17]: 1500 µM; Km [18]: 1200 µM; Km [19]: 1300 µM; Km [20]: 1300 µM; Km [21]: 1300 µM; Km [22]: 1300 µM; Km [23]: 900 µM; Km [24]: 1300 µM
O=[N+]([O-])c1cccc(/C=N/n2cnnc2)c1,5.97,5.37,
C(=N\n1cnnc1)/c1ccc(OCc2ccccc2)cc1,5.04,5.44,
COc1cc(/C=N/n2cnnc2)ccc1O,5.94,5.3,
Oc1ccc(/C=N/n2cnnc2)c(O)c1,5.95,5.44,
CCOc1ccc(/C=N/n2cnnc2)cc1OC,5.24,5.36,
COc1ccc(/C=N/n2cnnc2)cc1OCc1ccccc1,6.23,6.54,
CC(C)(C)c1cc(/C=N/n2cnnc2)c(C(C)(C)C)cc1O,6.23,6.34,
COc1cc(/C=N/n2cnnc2)cc(OC)c1OC,5.12,5.46,
C(=N\n1cnnc1)/c1c2ccccc2cc2ccccc12,5.27,5.41,
Oc1ccc(O)c(/C=N/n2cnnc2)c1,5.27,5.37,
C(=N\n1cnnc1)/c1cc2ccc3cccc4ccc(c1)c2c34,6.41,6.3,
CCOc1cc(/C=N/n2cnnc2)ccc1OC,5.22,5.47,
Oc1ccc(/C=N/n2cnnc2)cc1O,5.69,5.44,
COc1ccc(Br)c(/C=N/n2cnnc2)c1O,5.25,5.52,

# Further compounds by falling IC50 [2], results first:
IC50 [1] [µM],IC50 [2] [µM],Compound,further results
4.37,4.29,COc1cccc(OC)c1/C=N/n1cnnc1,
4.37,4.28,COc1ccc(/C=N/n2cnnc2)c(OC)c1,
4.36,4.28,Clc1ccc(/C=N/n2cnnc2)cc1,
4.34,4.27,Cc1ccc(/C=N/n2cnnc2)c(C)c1,
3.3,3.46,COc1ccc(Br)cc1/C=N/n1cnnc1,
3.31,3.27,COc1cc(/C=N/n2cnnc2)cc(OC)c1O,
2.99,2.62,Oc1ccc(/C=N/n2cnnc2)cc1,Km [3]: 400 µM; Vmax [4]: 701 µM/min
2.25,2.52,COc1cc(/C=N/n2cnnc2)cc(OC)c1Br,Km [3]: 700 µM; Vmax [4]: 690 µM/min
2.18,2.49,Clc1ccc(/C=N/n2cnnc2)c(Cl)c1,Km [3]: 500 µM; Vmax [4]: 685 µM/min
2.36,2.47,O=[N+]([O-])c1ccc(/C=N/n2cnnc2)cc1,Km [3]: 500 µM; Vmax [4]: 680 µM/min
2.28,2.44,Nc1ncccc1/C=N/n1cnnc1,Km [3]: 500 µM; Vmax [4]: 685 µM/min
2.27,2.37,Oc1ccc(/C=N/n2cnnc2)cc1Br,Km [3]: 400 µM; Vmax [4]: 698 µM/min
2.9,2.33,COc1ccc(/C=N/n2cnnc2)c(F)c1,Km [3]: 500 µM; Vmax [4]: 701 µM/min
2.41,2.31,O=[N+]([O-])c1cc(O)cc(/C=N/n2cnnc2)c1,Km [3]: 500 µM; Vmax [4]: 695 µM/min
2.33,2.27,COc1cc(/C=N/n2cnnc2)ccc1F,Km [3]: 500 µM; Vmax [4]: 697 µM/min
2.01,2.09,C(=N\n1cnnc1)/c1cc2ccccc2[nH]1,Km [3]: 300 µM; Vmax [4]: 703 µM/min
,1.99,C[C@H]1O[C@H](O[C@H]2[C@H](O)[C@@H](O)[C@@H](O[C@H]3[C@H](O)[C@@H](O)C(O)O[C@@H]3CO)O[C@@H]2CO)[C@H](O)[C@@H](O)[C@@H]1N[C@H]1C=C(CO)[C@@H](O)[C@H](O)[C@H]1O (some centres not stated) [ACARBOSE],

# — ChEMBL document CHEMBL4622848, “Syntheses, in vitro α-amylase and α-glucosidase dual inhibitory activities of 4-amino-1,2,4-triazole derivatives their molecular docking and kinetic studies” (Bioorg Med Chem, 2020)
